High-throughput results deposited in PubChem by several laboratories.
FXIIa inh: blocks human coagulation factor XIIa protease activity. AID 800. 220,000 tested, 0.3% active. P00748. purified FXIIa, Boc-QGR-AMC fluorogenic substrate, 2 h. inhibition, % at 5 µM; in the data active = inhibition above about 40%
Thrombin inh: thrombin (human) inhibition; P00734; alpha-thrombin, Boc-VPR-AMC fluorogenic substrate cleavage; inhibition, % at 5 µM; 220,000 tested, 0.26% active; AID 1046;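 active = inhibition at or above 40%; inactive = inhibition below 40%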
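System – human alpha-thrombin · Medium – pH 7.5 Tris (50 mM) with NaCl 150 mM, Tween 20 0.05% · Compound – single-point dosing at 5 µM, 0.2% DMSO · Incubation – enzyme reaction carried out at room temperature · Technique – fluorescence of released AMC, ex 355 nm, em 460 nm · Read-out basis – % inhibition of thrombin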
FXIa inh: factor XIa (human) inhibition. P03951. purified FXIa, Boc-Glu-Ala-Arg-AMC fluorogenic substrate. AID 798. 220,000 tested, 0.14% active. inhibition, % at 5 µM;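 active = inhibition of at least 40%; inactive = inhibition below 40%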;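 also: fluorescence of freed AMC excited at 355 nm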
CTSL1 counter: counter-screen for PFM18AAP inhibitors: inhibitors of F. hepatica cathepsin L1; recombinant F. hepatica cathepsin L1, Z-Leu-Arg-MCA fluorescence; inhibition, % at 5.96 µM; 300,000 tested, 0.49% active; AID 1906;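 active = inhibition above the mean of all tested compounds plus 3 SD, set per screening campaign, cut at about 17% in these data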
hK5 inh: kallikrein 5 (human) inhibition | AID 873 | 210,000 tested, 0.59% active | recombinant hK5, fluorogenic AMC substrate cleavage | inhibition, % at 5 µM | Q9Y337;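 active = inhibition of 40% or more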
Target sequence (Q9Y337 67-293 limits assumed): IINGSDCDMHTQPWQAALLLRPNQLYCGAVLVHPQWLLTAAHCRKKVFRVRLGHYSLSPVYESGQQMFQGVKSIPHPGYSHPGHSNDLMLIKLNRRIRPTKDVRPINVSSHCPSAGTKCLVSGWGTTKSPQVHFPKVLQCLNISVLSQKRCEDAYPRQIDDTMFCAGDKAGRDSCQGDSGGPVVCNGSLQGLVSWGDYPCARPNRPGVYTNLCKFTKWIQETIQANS
Rce1 inh: yeast Ras-converting enzyme inhibition. calls only. 290,000 tested, 0.27% active. yeast membranes, quenched prenylated peptide cleavage fluorescence. AID 2563;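 active = fall in fluorescence gain of 50% or more versus controls, with final raw signal at or below 3038400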
Target sequence (Q03530 whole entry, looked up): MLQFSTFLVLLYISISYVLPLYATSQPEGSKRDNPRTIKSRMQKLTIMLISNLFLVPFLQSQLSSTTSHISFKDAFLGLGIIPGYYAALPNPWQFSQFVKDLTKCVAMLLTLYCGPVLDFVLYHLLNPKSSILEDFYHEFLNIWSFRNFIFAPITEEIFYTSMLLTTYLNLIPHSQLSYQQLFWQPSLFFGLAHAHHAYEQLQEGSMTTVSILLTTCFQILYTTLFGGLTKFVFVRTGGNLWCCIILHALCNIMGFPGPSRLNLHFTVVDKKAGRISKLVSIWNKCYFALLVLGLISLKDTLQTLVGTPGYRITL
Large screens that a line does not name were inactive. The list is not random: actives were taken first. Their share in the collection is about 1.4%.

COc1ccc(/C=N/Nc2nncc3ccccc23)cc1	CTSL1 counter 52.5
CCc1nc(OCCN(C)C)c2oc3ccccc3c2n1	hK5 inh 42.6
Cc1nc2cc(NC(=O)c3ccc(S(=O)(=O)N(C)c4ccccc4)cc3)ccc2o1	none (no result: FXIIa inh, Thrombin inh, FXIa inh, hK5 inh)
C/C=C\C=C/C(=O)Nc1cccc(C2=NOC3(C2)C[C@@H](C(N)=O)N(C(=O)[C@H]2CCC(=O)N2)C3)c1 (stereo partly specified)	CTSL1 counter 20
Cc1ccsc1C(=O)Nc1cccc(-n2cnnn2)c1	CTSL1 counter 19.1 (no result: FXIIa inh, Thrombin inh, FXIa inh, hK5 inh)
O=C1CC(NCCC2=CCCCC2)C(=O)N1c1cccc(Cl)c1Cl (stereo unspecified)	CTSL1 counter 18 (no result: Rce1 inh)
CN1CCN(NC(=O)c2ccc(S(=O)(=O)N3CC4(C)CC3CC(C)(C)C4)cc2)CC1 (stereo unspecified)	none
COCCCNC(=S)NCCNc1nc2cc(C)cc(C)c2cc1C#N	Rce1 inh active
CCOCC(=O)Nc1ccc(S(=O)(=O)Nc2ncccn2)cc1	FXIIa inh 53
Cc1cc(/C(O)=C2\C(=O)C(=O)N(CCN(C)C)C2c2ccncc2)ccc1OCc1ccccc1 (stereo unspecified)	hK5 inh 71
COc1ccc(-c2cc(=O)oc3cc(OC(C)C(=O)O)ccc23)cc1 (stereo unspecified)	none
CCCOc1ccc(N2CC(C(=O)Nc3ccccc3F)CC2=O)cc1 (stereo unspecified)	none
COc1ccc(NC(=O)CN(C)CC(=O)NCC(=O)Nc2ccc(F)cc2)cc1	none (no result: FXIIa inh, Thrombin inh, FXIa inh, hK5 inh)
Cc1cn(C(=O)c2ccccc2)c(=S)n1-c1ccc(Br)cc1	none
Cc1nc(N2CCC(C)CC2)c2c(C)c(C(=O)Nc3ccc(C(F)(F)F)cc3)sc2n1	none
Cc1cc(N2CCOCC2)n2cc(-c3ccccc3)nc2n1	Rce1 inh active
CC(C)(C)c1ccc(C2C(C(=O)c3ccco3)=C(O)C(=O)N2CC2CCCO2)cc1 (stereo unspecified)	none (no result: FXIIa inh, Thrombin inh, FXIa inh, hK5 inh)
CN(C)c1nc(Cl)nc(N(C#N)CCOc2ccccc2)n1	none
CCOc1ccccc1/C=C(/NC(=O)c1ccccc1)C(=O)NCC(=O)O	hK5 inh 47
O=C(C1CCC(=O)N(C2CC2)C1)N1CCC(Oc2cccc(F)c2)CC1 (stereo unspecified)	none (no result: FXIIa inh, Thrombin inh, FXIa inh, hK5 inh)
Cc1cccc(C(=O)N2CCCC(CCC(=O)N3CCN(c4ccccn4)CC3)C2)c1 (stereo unspecified)	none (no result: FXIIa inh, Thrombin inh, FXIa inh, hK5 inh)
CCOc1ccc(NC(=O)CCSc2nnc(C)s2)cc1	hK5 inh 46
O=C1Nc2ccc(Cl)cc2/C1=C/C1CC=CCC1 (stereo unspecified)	CTSL1 counter 47
CS(=O)(=O)N(Cc1ccccc1)c1ccc(C(=O)NC2CCCCC2O)cc1 (stereo unspecified)	FXIIa inh 106
COC(=O)c1ccccc1NC(=O)C1CC(=O)N(c2ccc(F)cc2)C1 (stereo unspecified)	Thrombin inh 50, hK5 inh 89
Nc1c(C(=O)c2ccccc2)sc(Nc2ccccc2)c1S(=O)(=O)c1ccccc1	CTSL1 counter 18.8
Cc1ccc(-c2nc3ncccc3o2)cc1NC(=O)C(C)C	none (no result: FXIIa inh, Thrombin inh, FXIa inh, hK5 inh)
O=C(O)CC1S/C(=N/N=C/C2CC=CCC2)NC1=O (stereo unspecified)	none
CCc1c(C)nc2ncnn2c1N1CCC(C(=O)Nc2ccc(C)cc2)CC1	none
CC(C)(C)NC(=O)c1ccccc1NC(=O)C1CC(=O)N(C2CCCCC2)C1 (stereo unspecified)	none (no result: FXIIa inh, Thrombin inh, FXIa inh, hK5 inh)
O=C(CSc1nc(O)c(C2CCCCC2)c(=O)[nH]1)Nc1ccccc1Cl	none (no result: FXIIa inh, Thrombin inh, FXIa inh, hK5 inh)
Cc1ccc2nc(-c3ccc(NC(=O)CSCC(=O)O)cc3)sc2c1	none
CC(C)(CO)NC(=S)NCc1ccco1	hK5 inh 100
O=C(COC(=O)CNC(=O)c1ccccc1Cl)Nc1ncc(C(F)(F)F)cc1Cl	CTSL1 counter 21
COc1ccc(-c2nc3c(-c4ccccc4)cnn3cc2C)cc1F	CTSL1 counter 20.3 (no result: hK5 inh)
CCOC(=O)C1CCCN(C(=O)c2cc3nc(-c4cccc(OC)c4)cc(C(F)(F)F)n3n2)C1 (stereo unspecified)	hK5 inh 54.4
CC(Oc1ccc2c(-c3ccccc3)cc(=O)oc2c1)C(=O)N1CCC[C@@H]1C(N)=O (stereo partly specified)	CTSL1 counter 42.4 (no result: FXIIa inh, Thrombin inh, FXIa inh, hK5 inh)
CCOC(=O)C(=O)Nc1ccc(S(=O)(=O)Nc2ncccn2)cc1	none
O=C(Oc1cncc(Cl)c1)c1sccc1Cl	none (no result: FXIIa inh, Thrombin inh, FXIa inh, hK5 inh)
CN1CCN(c2ccc(CNS(=O)(=O)Cc3ccc(Cl)cc3)cc2)CC1	FXIIa inh 61
Cc1ccc(S(=O)(=O)N2CCN(S(=O)(=O)N3CCC(C)CC3)CC2)c(C)c1	none (no result: FXIIa inh, Thrombin inh, FXIa inh, hK5 inh, Rce1 inh)
COc1ccc(OC)c(S(=O)(=O)Nc2cc(C(=O)O)ccc2N2CC3CC(C2)c2cccc(=O)n2C3)c1 (stereo unspecified)	none
O=C(CSc1ncccn1)NN=C1CCCCCC1	none
Nc1[nH]ncc1-c1ccccc1	none (no result: Rce1 inh)
Cc1cc(C)n(/N=C/c2ccccc2)c(=O)c1C#N	FXIIa inh 57
O=C(COC(=O)c1ccccc1O)NCCCc1ccccc1	none (no result: hK5 inh)
COCCCNc1nc2c(-c3ccc(C)cc3)nnn2c2ccccc12	none (no result: FXIIa inh, Thrombin inh, FXIa inh, hK5 inh)
COc1ccc(C2CC(=O)C(C(c3ccc(O)cc3)C3C(=O)CC(c4ccc(OC)cc4)CC3=O)C(=O)C2)cc1 (stereo unspecified)	FXIIa inh 45, hK5 inh 50
COc1cc(NC(=O)c2ccco2)c(OC)cc1NC(=O)Nc1cccc(Cl)c1	hK5 inh 46
O=S(=O)(c1ccc(Cl)cc1)N1CCCCCC1	none (no result: FXIIa inh, Thrombin inh, FXIa inh, hK5 inh)
Oc1oc(-c2cccc3ccccc23)nc1/C=N/c1nccs1	CTSL1 counter 22
Cc1c(CN(C)C)c2c(n1C)C(=O)c1ccc(Br)cc1-2	none
COc1ccc(C(C)NS(=O)(=O)Cc2ccccc2)cc1 (stereo unspecified)	none (no result: FXIIa inh, Thrombin inh, FXIa inh, hK5 inh)
CS(=O)(=O)c1ccccc1C(=O)NC1CCCc2ccccc21 (stereo unspecified)	CTSL1 counter 21
COc1ccc(Cl)c(Cn2c(NCc3ccco3)nc3c2c(=O)n(C)c(=O)n3C)c1	none (no result: Rce1 inh)
Cc1cc(=O)[nH]c2c1c(C)nn2C1CCCC1	hK5 inh 54 (no result: Rce1 inh)
O=C(O)CSCC(=O)Nc1ccc(-c2nc3ccccc3s2)cc1	Rce1 inh active
CCn1c(COc2cccc(C)c2)nnc1SCC(=O)CC(=O)Nc1ccccc1OC	CTSL1 counter 17
N#Cc1c(Nc2ccccc2)sc(C(=O)c2ccc(F)cc2)c1N	none
COc1ccc(C2Nc3ccccc3C(=O)N2Cc2ccccc2)cc1COc1ccccn1 (stereo unspecified)	Rce1 inh active
COc1ccc(-c2nc3ncccc3o2)cc1NC(=O)c1cccs1	none (no result: FXIIa inh, Thrombin inh, FXIa inh, hK5 inh)
Cc1[nH]c(=O)[nH]c(=O)c1CSCC(=O)OCC(=O)Nc1ccccn1	none
CN1CCN(c2ccc(CNS(=O)(=O)c3ccc(F)cc3Cl)cc2)CC1	none (no result: FXIIa inh, Thrombin inh, FXIa inh, hK5 inh)
COc1ccc(CCNCc2cc(C)n(-c3ccc(OC)cc3)c2C)cc1	none (no result: FXIIa inh, Thrombin inh, FXIa inh, hK5 inh)
COc1ccc(NC(=O)N2CCN(C(=O)Nc3ccc(OC)cc3)CC2)cc1	none
COc1ccc(S(=O)(=O)n2nc(OC(=O)c3cccs3)cc2N)cc1	hK5 inh 78
Cc1cc(C(=O)Cn2ncc(Cl)c(Cl)c2=O)c(C)n1CC(F)(F)F	hK5 inh 71.7
